Assay results as given in ChEMBL document CHEMBL1132403, “Prospective identification of biologically active structures by topomer shape similarity searching” (J Med Chem, 1999).

Molecular target: T1, Type-1 angiotensin II receptor B (Rattus norvegicus) (UniProt P29089)
T1 sequence (whole entry): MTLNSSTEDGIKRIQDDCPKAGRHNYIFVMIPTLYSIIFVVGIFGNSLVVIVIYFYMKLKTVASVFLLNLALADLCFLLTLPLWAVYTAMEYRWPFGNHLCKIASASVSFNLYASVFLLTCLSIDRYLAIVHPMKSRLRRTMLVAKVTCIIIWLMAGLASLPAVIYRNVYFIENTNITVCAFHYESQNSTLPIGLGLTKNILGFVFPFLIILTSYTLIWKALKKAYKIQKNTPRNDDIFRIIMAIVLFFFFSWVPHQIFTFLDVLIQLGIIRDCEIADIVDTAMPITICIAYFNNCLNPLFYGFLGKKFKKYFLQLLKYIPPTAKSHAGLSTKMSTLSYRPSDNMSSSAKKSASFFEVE
Assay: Percent displacement of [125I]Sar, Ile-Angiotensin II (A II) binding to rat Angiotensin II receptor, type 1
Parameters: concentration or dose not given beside the values
Outline: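 Whole-cell competition binding on rat aortic smooth muscle cells expressing rat AT1, seeded 24 h before assay. Radioligand [125I]Sar,Ile-angiotensin II at 0.2 nM in DMEM pH 7.4 with 5 mM MgCl2, 1 mM EDTA and 0.1% BSA. Incubation 2 h at 25 °C with mild shaking. Nonspecific binding defined by 10 μM angiotensin II (final). Cells washed twice with PBS, lysed in 1% Triton X/0.1% BSA, and counted on a γ counter. Assay variability at least ±20%.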

`O=C(O)c1cccc(-c2ccc(Cn3c(C(F)(F)F)nc4ccccc43)cc2)c1` gave a Displacement of 33%.

`c1ccc(-c2ccc(Cn3c(-c4cscn4)nc4ccccc43)cc2)c(Cc2nnn[nH]2)c1` gave a Displacement of 35%.

Compound `O=C1COc2cccnc2N1Cc1cccc(-c2cccc(Cc3nnn[nH]3)c2)c1` has a Displacement of 21%.

In the case of `CC(C)c1nc2ccccc2n1Cc1ccc(-c2ccccc2-c2nn[nH]n2)cc1`, the Displacement is reported as 69%.

With `CSc1nc2ccccc2n1Cc1ccc(-c2ccccc2Cc2nnn[nH]2)cc1` the Displacement was 38%.

Compound `O=C(O)c1cccc(-c2ccc(CN3C(=O)C(=O)c4c(Cl)ccc(Cl)c43)cc2)c1` has a Displacement of 31%.

Work on `CCCc1nccn1Cc1ccc(-c2ccccc2C(=O)O)cc1` yielded a Displacement of 37%.

For `Clc1nc2ccccc2n1Cc1ccc(-c2ccccc2Cc2nnn[nH]2)cc1`, the Displacement was 31%.

In the case of `CN(C)c1cnnc2ncn(Cc3cccc(-c4ccccc4C(=O)O)c3)c12`, the Displacement is reported as 47%.

For `CCOC(=O)c1cc2ccccc2n1Cc1cccc(-c2ccccc2CC(=O)O)c1`, the Displacement was 30%.
